An excerpt weighted towards active compounds, which were near 3.1% of everything screened.
HSP90 inh: inhibitors of HSP90 luciferase refolding in rabbit reticulocyte lysate; luciferase refolding luminescence, 3 h; inhibition, % at 5.6 µM; 0.91% of 290,000 active; AID 1789;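 active means inhibition above the screen-wide mean plus 3 SD, computed separately per campaign, cut at about 16% in these data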;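 further: 0% = DMSO wells and 100% = 60 µM geldanamycin wells; inhibitors lower the luminescence because luciferase stays unfolded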
HSF1 inh: HSF1 inhibition; NIH3T3-HGL HSE-luciferase, MG132-induced, luminescence 8 h; active compounds read low; activity change, negative = inhibition, % at 7.5 µM (by protocol); AID 2098; 0.77% of 300,000 active;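 active means more than half of replicate wells show activity change below -50%, luminescence cut by over half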;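 further: luciferase reports HSF-1 transcriptional activity via heat shock element; 0% = median of DMSO wells and -100% = zero luminescence signal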
Tb hexokinase: blocks Trypanosoma brucei hexokinase 1 activity; recombinant TbHK1, G6PDH-coupled NADH A340; inhibition, % at 10 µM; 0.11% of 220,000 active;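 active means inhibition of 50% or more in the single-dose primary screen; inactive means inhibition below 50%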
HSF1 activator: increases HSF-1 driven luciferase reporter signal; 1.7% of 300,000 active; NIH3T3-HGL HSF-1 luciferase reporter, MG132, 8 h; 100% = twice DMSO control signal; activation, % at 9 µM;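 active means mean replicate activation of at least 50% with a set share of replicates each reaching 50%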;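 further: 0% = median of the neutral control wells and 100% = twice that signal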
Hsp70 activator: Hsp70 transcriptional activation, primary screen; HeLa Hsp70 promoter luciferase reporter, luminescence; scaled: vehicle 0, proteasome-inhibitor control 100%; 0.04% of 200,000 active; activation, % at 10 µM;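 active means activation above the mean across all tested compounds plus 3 SD, cutoff set per campaign, cut at about 5.5% in these data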;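 further: 100% = MG132 at 30 µM as the positive control and 0% = DMSO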
HKDC1 inh: HKDC1 (human) hexokinase inhibition. Q2TB90. recombinant HKDC1, G6PDH/diaphorase resazurin coupled fluorescence. inhibition, % at 20 µM. 0.16% of 340,000 active;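 active means inhibition above about 35% when tested at 20 µM, limit read from the data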;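 further: plate controls were DMSO wells with enzyme for no effect and DMSO wells lacking enzyme for full effect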
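Assay system: recombinant HKDC1 hexokinase; detection: coupled resazurin fluorescence, excitation 525 nm, emission 613 nm; benchmarks: DMSO-plus-enzyme-mix negative control, buffer-substituted positive control; compound dosing: single 20 µM dose; schedule: 90 min at room temperature in dark; also added: glucose plus 1 mM ATP as hexokinase substrates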
HSP90 inh confirm: HSP90 inhibition, confirmation assay | shares compounds with HSP90 inh | rabbit reticulocyte lysate, luciferase refolding luminescence, 3 h | inhibition, % at 5.9 µM | 64% of 2,300 active | AID 1846; in the data active means inhibition above about 18%;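 further: 0% = vehicle wells and 100% = reference inhibitor wells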
FLuc counter: firefly luciferase inhibition, HSP90 counter-screen; shares compounds with HSP90 inh; purified native firefly luciferase, luminescence; inhibition, % at 5.9 µM; 48% of 2,300 active; AID 1847;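 active means inhibition above the mean inhibition of all tested sample wells plus 3 SD, cut at about 10% in these data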;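 further: 0% = DMSO with luciferase and 100% = wells lacking luciferase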
Target sequence (P08659 whole entry, looked up): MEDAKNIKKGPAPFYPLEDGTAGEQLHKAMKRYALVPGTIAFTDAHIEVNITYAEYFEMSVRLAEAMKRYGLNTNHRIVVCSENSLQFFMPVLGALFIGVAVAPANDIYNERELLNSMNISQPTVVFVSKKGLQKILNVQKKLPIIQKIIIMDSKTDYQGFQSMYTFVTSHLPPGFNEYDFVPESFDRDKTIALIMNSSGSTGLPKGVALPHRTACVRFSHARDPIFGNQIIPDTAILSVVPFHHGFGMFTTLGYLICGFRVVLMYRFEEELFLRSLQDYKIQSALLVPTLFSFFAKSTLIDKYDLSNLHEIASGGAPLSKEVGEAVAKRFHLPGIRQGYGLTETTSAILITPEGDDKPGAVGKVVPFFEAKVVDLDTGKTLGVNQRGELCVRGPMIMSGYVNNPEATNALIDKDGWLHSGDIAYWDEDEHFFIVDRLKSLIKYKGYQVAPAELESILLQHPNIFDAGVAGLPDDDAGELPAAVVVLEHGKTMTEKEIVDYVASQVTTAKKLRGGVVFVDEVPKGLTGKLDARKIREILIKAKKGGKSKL
The depositor's hits bear a star; x = no result given.

SMILES	HSP90 inh	HSF1 inh	Tb hexokinase	HSF1 activator	Hsp70 activator	HKDC1 inh	HSP90 inh confirm	FLuc counter
COc1cccc(CN(C)C(=O)c2ccc(Cl)c(S(=O)(=O)N3CCCCCC3)c2)c1OC	x	x	x	x	x	-2	x	x
O=C(Nc1ccncc1)c1ccc2ccccc2c1	-2	4	-6	-6	0	-3	x	x
CCN(C(=O)COC(=O)/C(=C/c1ccccc1)NC(C)=O)c1c(N)n(Cc2ccccc2)c(=O)[nH]c1=O	x	x	x	x	x	-4	x	x
O=C(Nc1ccc2nc3n(c(=O)c2c1)CCCCC3)c1cc([N+](=O)[O-])ccc1F	34*	-68*	x	-72	x	9	15	4
CC(C)(C)c1ccc(C(=O)NCC(=O)OCC(=O)N2CCCC2)cc1	x	x	x	x	x	-3	x	x
COc1ccc(-c2cn3cc(C)ccc3n2)cc1F	48*	24	1	59*	0	-5	63*	58*
Cc1cc(/C=N/NC(=O)c2cccs2)c(C)n1-c1ccccc1	57*	-69*	-44	-74	0	-3	71*	66*
Cc1ccc(C2=NCN(c3ccc(C(=O)O)cc3)C(=S)N2)cc1	22*	15	-9	26	0	x	18*	-5
Cc1cc(C)c(NC(=S)NC(NC(=O)c2ccccc2)C(Cl)(Cl)Cl)c(C)c1 (configuration not stated)	-4	3	-4	12	0	-2	x	x
O=C(/C=C/c1cccc([N+](=O)[O-])c1)Nc1cc(C(=O)O)cc(C(=O)O)c1	1	-7	-13	-6	0	-4	x	x
COc1ccc(O)c(C(=O)CC(=O)c2ccc(F)cc2)c1	21*	25	-16	35	0	-5	21*	-4
N/C(=N\OC(=O)c1cccc(F)c1)c1ccccn1	31*	-13	x	1	x	-8	16*	68*
CN(CC(=O)Nc1ccccc1Cl)C(=O)CSc1nnc(N)s1	x	1	x	-14	x	-4	x	x
Cn1c(=O)[nH]c(=O)c2c1nc(Br)n2CC(O)COCc1ccccc1 (configuration not stated)	17*	0	10	-19	0	-4	0	-1
CCOC(=O)c1cnc(Nc2nc3ccccc3o2)nc1C	18*	-23	-10	-35	0	1	86*	75*
COc1ccc(N(CC(=O)NCc2cccs2)S(=O)(=O)c2cccc(C)c2)cc1	x	x	x	x	x	2	x	x
COc1cccc(/C=N/Nc2nccnc2Cl)c1O	55*	9	-27	17	0	0	72*	59*
COc1ccc(OC)c(N/C=C/C(=O)c2ccccc2)c1	70*	-43	x	-54	x	1	92*	84*
CC(=O)Nc1ccc(N=NN2CCOCC2)cc1	4	-5	1	-2	0	-11	x	x
C=CCSc1nnc(-c2cccnc2)o1	-1	0	-3	-7	0	-8	x	x
Cc1nn(CC(=O)NC(=O)c2ccccc2)c(C)c1[N+](=O)[O-]	x	x	x	x	x	-3	x	x
Clc1ccc2nc(-c3ccc4c(c3)OCO4)cn2c1	24*	7	-22	45	0	-5	73*	71*
COc1ccc(Cl)cc1NC(=O)C[n+]1ccccc1	-4	-3	x	17	x	-8	x	x
CC(C)c1ccc(/C=C2\SC(=O)N(CC(=O)NC3C=CS(=O)(=O)C3)C2=O)cc1 (configuration not stated)	-6	21	x	35	x	3	x	x
O=C(NCc1ccco1)C1CCCN(S(=O)(=O)Cc2ccccc2)C1 (configuration not stated)	49*	-8	-5	-6	0	11	-2	-8
SMILES	HSP90 inh	HSF1 inh	Tb hexokinase	HSF1 activator	Hsp70 activator	HKDC1 inh	HSP90 inh confirm	FLuc counter
O=C(O)c1cccc(N/N=C/C2=C(Cl)c3cc(Cl)ccc3SC2)c1	18*	-41	8	-54	0	0	27*	30*
O=C(N/N=C/c1ccc(O)cc1)c1ccc(NC(=O)c2ccccc2Br)cc1	20*	-10	-29	4	0	4	1	-5
Cc1ccccc1C(=O)Nc1ccc2c(c1)OCCO2	43*	8	x	7	x	-5	45*	34*
O=C(c1ccc(F)cc1)C1CCN(C(=S)Nc2ccc(F)cc2)CC1	1	-1	x	-2	x	5	x	x
COCCCn1c(SCC(=O)OC2CCCCC2)nnc1-c1ccco1	-3	0	3	4	0	-3	x	x
Cc1nc(-c2ccc([N+](=O)[O-])cc2)sc1C(=O)O	18*	6	-44	-3	0	-5	18*	-18
CC(NC(=O)c1ccco1)C(=O)OCC(=O)N1CCCCCC1 (configuration not stated)	x	x	x	x	x	7	x	x
CN(C)c1ccc(NC(=S)NC23CC4CC(CC(C4)C2)C3)cc1	-1	16	x	35	x	3	x	x
CN1CCN(NC(=O)Nc2cccc(F)c2)CC1	1	-4	x	-3	x	2	x	x
COc1ccc(/C=C/c2nc3ccccc3c(=O)o2)cc1	79*	-59*	x	-66	x	6	87*	14*
O=C1C=C(c2ccccc2)C(c2ccccc2)C1 (configuration not stated)	x	x	x	x	x	4	x	x
Cc1ccc2c(c1)C(=O)C(=O)N2CCOc1ccccc1	21*	1	0	-12	0	13	3	-26
COc1ccc(C(c2c(C)[nH]n(-c3ccccc3)c2=O)c2c(C)[nH]n(-c3ccccc3)c2=O)cc1OC	22*	26	30	70*	0	-2	-1	-9
O=C(c1cc(COc2ccc(F)cc2F)on1)N1C[C@H]2CC[C@H]1C2	0	9	x	11	x	-4	x	x
Cc1cc(C)n2nc(-c3ccccc3)c(-c3ccccc3)c2n1	4	-6	x	7	x	2	x	x
OCC[C@H]1C[C@H](O)[C@@H](O)[C@@]2(Cc3ccccc3CO2)O1	x	x	x	x	x	-8	x	x
COc1ccc(C(=O)/C=C/c2ccccc2F)c(OC(=O)c2ccc([N+](=O)[O-])cc2)c1	18*	8	-16	2	0	14	37*	-22
Cc1nc(Nc2nc3ccccc3o2)nc2c1CCC2	17*	5	4	25	-1	0	50*	43*
Cc1ccc2nc(-c3ccc4c(c3)OCCO4)cn2c1	93*	-6	-14	-2	x	3	94*	90*
CCCCC(=O)Nc1nc2ccc(C(=O)OC)cc2s1	41*	11	-4	18	0	-7	59*	-16
